Test results taken from ChEMBL document CHEMBL1926538, “3,5-Disubstituted-thiazolidine-2,4-dione analogs as anticancer agents: design, synthesis and biological characterization” (Eur J Med Chem, 2012).
Calls of active or inactive are those of the source. The calls are words filed in the database; no cut-off is given here.

Columns and labels:
[1] = Induction of apoptosis in human M12 cells assessed as viable cells at 20 uM after 24 hrs by annexinV-propidium iodide staining-based flow cytometric analysis (reference value: 80.18%); assay type: functional; details: M12, 24 h, read-out: Activity
U-937 [2] = assay: Induction of apoptosis in human U937 cells assessed as late apoptotic cells at 10 uM after 6 hrs by annexinV-propidium iodide staining-based flow cytometric analysis (reference value: 13.8%); assay type: functional
U-937 [3] = assay: Induction of apoptosis in human U937 cells assessed as late apoptotic cells at 3 uM after 18 hrs by annexinV-propidium iodide staining-based flow cytometric analysis (reference value: 7.8%); assay type: functional
U-937 [4] = assay: Induction of apoptosis in human U937 cells assessed as viable cells at 3 uM after 18 hrs by annexinV-propidium iodide staining-based flow cytometric analysis (reference value: 87.2%); assay type: functional; details: U-937, 18 h, read-out: Activity
U-937 [5] = assay: Induction of apoptosis in human U937 cells assessed as early apoptotic cells at 3 uM after 6 hrs by annexinV-propidium iodide staining-based flow cytometric analysis (reference value: 4.6%); assay type: functional
U-937 [6] = assay: Induction of apoptosis in human U937 cells assessed as viable cells at 3 uM after 6 hrs by annexinV-propidium iodide staining-based flow cytometric analysis (reference value: 80.3%); assay type: functional; details: U-937, 6 h, read-out: Activity
U-937 [7] = assay: Induction of apoptosis in human U937 cells assessed as necrotic cells at 3 uM after 3 hrs by annexinV-propidium iodide staining-based flow cytometric analysis (reference value: 2.3%); assay type: functional
U-937 [8] = assay: Induction of apoptosis in human U937 cells assessed as late apoptotic cells at 3 uM after 3 hrs by annexinV-propidium iodide staining-based flow cytometric analysis (reference value: 8.6%); assay type: functional
[9] = Growth inhibition of human NCI60 cells; assay type: functional
U-937 [10] = assay: Growth inhibition of human U937 cells after 72 hrs by MTS assay in presence of 320 uM AMPK activator AICA; assay type: functional, cell-based
Outline: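 U937 cells exposed 72 h, with or without AICA 320 µM, then MTS added. Absorbance read at 490 nm, expressed as percentage of untreated controls. Data are mean percentage viability, n = 6, error bars SEM.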

[11] = target: Proto-oncogene tyrosine-protein kinase Src (Homo sapiens) (UniProt P12931); assay: Inhibition of SRC at 10 uM
[12] = target: Rho-associated protein kinase 2 (Homo sapiens) (UniProt O75116); assay: Inhibition of ROCK2 at 10 uM
[13] = target: Serine/threonine-protein kinase D2 (Homo sapiens) (UniProt Q9BZL6); assay: Inhibition of PKD2 at 10 uM
[14] = target: Protein kinase C zeta type (Homo sapiens) (UniProt Q05513); assay: Inhibition of PKCzeta at 10 uM
[15] = Inhibition of PKA at 10 uM
[16] = target: Protein kinase C beta type (Homo sapiens) (UniProt P05771); assay: Inhibition of PKCbeta2 at 10 uM
[17] = Inhibition of P70S6K at 10 uM
[18] = target: Hepatocyte growth factor receptor (Homo sapiens) (UniProt P08581); assay: Inhibition of MET at 10 uM
[19] = target: Dual specificity mitogen-activated protein kinase kinase 1 (Homo sapiens) (UniProt Q02750); assay: Inhibition of MEK1 at 10 uM
[20] = target: Interleukin-1 receptor-associated kinase 4 (Homo sapiens) (UniProt Q9NWZ3); assay: Inhibition of IRAK4 at 10 uM
[21] = target: Insulin-like growth factor 1 receptor (Homo sapiens) (UniProt P08069); assay: Inhibition of IGF1R at 10 uM
[22] = target: Glycogen synthase kinase-3 beta (Homo sapiens) (UniProt P49841); assay: Inhibition of GSK3-beta at 10 uM
[23] = target: Tyrosine-protein kinase Fyn (Homo sapiens) (UniProt P06241); assay: Inhibition of FYN at 10 uM
[24] = target: Receptor-type tyrosine-protein kinase FLT3 (Homo sapiens) (UniProt P36888); assay: Inhibition of FLT3 at 10 uM
[25] = target: MAP/microtubule affinity-regulating kinase 3 (Homo sapiens) (UniProt P27448); assay: Inhibition of c-TAK1 at 10 uM
[26] = target: Serine/threonine-protein kinase Chk1 (Homo sapiens) (UniProt O14757); assay: Inhibition of CHK1 at 10 uM
[27] = target: Calcium/calmodulin-dependent protein kinase type IV (Homo sapiens) (UniProt Q16566); assay: Inhibition of CAMK4 at 10 uM
[28] = target: Aurora kinase A (Homo sapiens) (UniProt O14965); assay: Inhibition of aurora A kinase at 10 uM
[29] = target: RAC-alpha serine/threonine-protein kinase (Homo sapiens) (UniProt P31749); assay: Inhibition of AKT1 at 10 uM
[30] = target: Tyrosine-protein kinase ABL1 (Homo sapiens) (UniProt P00519); assay: Inhibition of ABL at 10 uM
[31] = target: c-Jun N-terminal kinase, JNK (Homo sapiens) (UniProt P45983+P53779+P45984); assay: Inhibition JNK phosphorylation in human U937 cells at 1 to 10 uM after 1 hr by Western blot analysis; assay type: cell-based; details: U-937
Outline: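 U937 cells at 5 × 10^5/mL were exposed to compound for 1 h, then sonicated in SDS/DTT sample buffer with protease inhibitors plus 1 mM orthovanadate and pyrophosphate, and boiled 5 min. Blots were blocked in 5% milk, probed with primary antibody overnight at 4 °C and 1:2000 HRP secondary, and read by chemiluminescence. α-Tubulin reprobe served as loading control. Blots shown represent one of three experiments.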

M12 = assay: Growth inhibition of human M12 cells after 24 hrs by MTS assay; assay type: functional, cell-based
Outline: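 Cells in RPMI 1640 with 10% heat-inactivated FBS, seeded 2 × 10⁴ cells/well and exposed 24 h. MTS reagent added, then 1 h further incubation at 37 °C, 5% CO₂. Formazan absorbance read at 490 nm. Viability expressed as percentage of untreated controls.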

U-937 [32] = assay: Cell cycle arrest in human U937 cells assessed as decrease in G2/M-phase population at 10 uM after 24 hrs by propidium iodide staining-based flow cytometric analysis; assay type: functional
Outline: (§1)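 Cells cultured in RPMI 1640 with 10% FBS and treated 24 h at the indicated concentrations. Stained with propidium iodide for 4 h at 4 °C in the dark. Flow cytometry gave the percentage of cells in G₀/G₁, S, G₂/M and sub-G₁ phases.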

U-937 [33] = assay: Cell cycle arrest in human U937 cells assessed as accumulation at S-phase at 10 uM after 24 hrs by propidium iodide staining-based flow cytometric analysis; assay type: functional; outline: as §1
DU-145 = assay: Induction of apoptosis in human DU145 cells assessed as necrotic cells at 20 uM after 24 hrs by annexinV-propidium iodide staining-based flow cytometric analysis (reference value: 2.1%); assay type: functional
[34] = target: 3-phosphoinositide-dependent protein kinase 1 (Homo sapiens) (UniProt O15530); assay: Inhibition of PDK1 at 10 uM
[35] = Inhibition of MSK2 at 10 uM

Hepatocyte growth factor receptor (Homo sapiens), sequence (P08581 whole entry): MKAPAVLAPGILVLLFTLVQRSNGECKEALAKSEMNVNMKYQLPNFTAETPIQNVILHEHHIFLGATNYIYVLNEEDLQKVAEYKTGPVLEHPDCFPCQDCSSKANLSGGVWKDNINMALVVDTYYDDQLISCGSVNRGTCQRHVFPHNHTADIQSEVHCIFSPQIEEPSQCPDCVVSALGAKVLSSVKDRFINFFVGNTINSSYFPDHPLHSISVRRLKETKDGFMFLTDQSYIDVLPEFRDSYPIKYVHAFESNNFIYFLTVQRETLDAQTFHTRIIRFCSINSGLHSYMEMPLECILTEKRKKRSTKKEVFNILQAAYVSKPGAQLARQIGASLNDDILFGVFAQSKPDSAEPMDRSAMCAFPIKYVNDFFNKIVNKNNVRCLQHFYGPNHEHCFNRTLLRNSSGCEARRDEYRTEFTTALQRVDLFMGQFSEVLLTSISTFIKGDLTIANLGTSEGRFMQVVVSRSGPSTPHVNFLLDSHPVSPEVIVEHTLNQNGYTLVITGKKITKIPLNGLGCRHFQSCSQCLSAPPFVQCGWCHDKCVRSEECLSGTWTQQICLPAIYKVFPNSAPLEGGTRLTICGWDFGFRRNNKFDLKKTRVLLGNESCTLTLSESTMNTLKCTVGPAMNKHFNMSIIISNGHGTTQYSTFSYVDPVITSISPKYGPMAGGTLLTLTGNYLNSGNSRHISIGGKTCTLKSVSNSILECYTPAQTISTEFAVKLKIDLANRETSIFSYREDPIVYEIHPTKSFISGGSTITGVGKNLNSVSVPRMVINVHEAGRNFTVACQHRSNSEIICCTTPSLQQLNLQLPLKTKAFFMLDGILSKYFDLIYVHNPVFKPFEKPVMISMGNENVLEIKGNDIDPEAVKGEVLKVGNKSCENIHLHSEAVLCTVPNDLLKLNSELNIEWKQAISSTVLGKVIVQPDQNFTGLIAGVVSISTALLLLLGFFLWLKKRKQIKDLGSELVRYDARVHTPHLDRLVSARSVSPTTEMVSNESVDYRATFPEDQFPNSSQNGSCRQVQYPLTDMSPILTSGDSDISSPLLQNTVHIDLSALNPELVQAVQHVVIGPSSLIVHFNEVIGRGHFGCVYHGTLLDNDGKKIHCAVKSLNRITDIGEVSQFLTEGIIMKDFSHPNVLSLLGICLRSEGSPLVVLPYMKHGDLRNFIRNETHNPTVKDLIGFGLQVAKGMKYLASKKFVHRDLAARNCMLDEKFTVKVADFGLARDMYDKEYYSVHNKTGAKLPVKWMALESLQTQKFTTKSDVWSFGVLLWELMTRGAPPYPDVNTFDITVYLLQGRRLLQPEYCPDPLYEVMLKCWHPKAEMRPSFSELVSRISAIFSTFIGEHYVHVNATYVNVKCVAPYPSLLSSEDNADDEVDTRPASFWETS
Serine/threonine-protein kinase D2 (Homo sapiens), sequence (Q9BZL6 whole entry): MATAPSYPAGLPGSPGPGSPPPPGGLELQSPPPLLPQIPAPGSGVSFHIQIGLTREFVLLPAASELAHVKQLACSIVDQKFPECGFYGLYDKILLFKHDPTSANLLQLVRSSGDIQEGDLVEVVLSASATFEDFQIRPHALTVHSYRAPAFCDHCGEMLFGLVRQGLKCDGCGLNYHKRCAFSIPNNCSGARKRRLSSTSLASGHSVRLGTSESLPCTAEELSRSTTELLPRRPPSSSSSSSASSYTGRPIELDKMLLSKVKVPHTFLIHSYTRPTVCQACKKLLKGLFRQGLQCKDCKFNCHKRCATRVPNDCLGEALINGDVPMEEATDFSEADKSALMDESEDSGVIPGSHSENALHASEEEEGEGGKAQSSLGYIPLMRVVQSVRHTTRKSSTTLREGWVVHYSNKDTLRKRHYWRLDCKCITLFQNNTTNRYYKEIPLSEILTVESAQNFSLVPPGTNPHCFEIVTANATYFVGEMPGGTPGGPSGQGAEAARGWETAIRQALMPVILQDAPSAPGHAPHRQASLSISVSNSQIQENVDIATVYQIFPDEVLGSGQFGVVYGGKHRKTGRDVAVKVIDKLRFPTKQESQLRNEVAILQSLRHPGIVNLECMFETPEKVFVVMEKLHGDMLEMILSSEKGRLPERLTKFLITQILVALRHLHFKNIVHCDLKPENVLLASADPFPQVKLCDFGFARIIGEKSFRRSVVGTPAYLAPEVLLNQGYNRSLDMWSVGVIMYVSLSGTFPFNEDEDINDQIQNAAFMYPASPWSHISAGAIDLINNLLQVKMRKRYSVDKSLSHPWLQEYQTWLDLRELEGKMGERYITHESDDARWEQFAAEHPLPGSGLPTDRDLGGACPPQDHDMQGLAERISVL
Serine/threonine-protein kinase Chk1 (Homo sapiens), sequence (O14757 whole entry): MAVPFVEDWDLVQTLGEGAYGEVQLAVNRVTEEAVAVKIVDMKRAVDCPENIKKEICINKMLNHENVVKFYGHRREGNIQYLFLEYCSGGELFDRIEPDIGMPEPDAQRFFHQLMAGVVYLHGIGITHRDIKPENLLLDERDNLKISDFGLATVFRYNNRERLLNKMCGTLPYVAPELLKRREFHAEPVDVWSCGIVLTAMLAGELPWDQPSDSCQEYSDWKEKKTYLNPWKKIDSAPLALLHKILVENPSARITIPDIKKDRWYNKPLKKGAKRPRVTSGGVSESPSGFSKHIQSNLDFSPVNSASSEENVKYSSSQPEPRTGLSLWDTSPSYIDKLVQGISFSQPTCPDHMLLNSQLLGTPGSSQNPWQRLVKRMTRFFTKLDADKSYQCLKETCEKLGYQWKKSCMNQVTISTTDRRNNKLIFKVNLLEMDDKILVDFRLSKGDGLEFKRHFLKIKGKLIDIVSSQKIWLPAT
Rho-associated protein kinase 2 (Homo sapiens), sequence (O75116 whole entry, looked up): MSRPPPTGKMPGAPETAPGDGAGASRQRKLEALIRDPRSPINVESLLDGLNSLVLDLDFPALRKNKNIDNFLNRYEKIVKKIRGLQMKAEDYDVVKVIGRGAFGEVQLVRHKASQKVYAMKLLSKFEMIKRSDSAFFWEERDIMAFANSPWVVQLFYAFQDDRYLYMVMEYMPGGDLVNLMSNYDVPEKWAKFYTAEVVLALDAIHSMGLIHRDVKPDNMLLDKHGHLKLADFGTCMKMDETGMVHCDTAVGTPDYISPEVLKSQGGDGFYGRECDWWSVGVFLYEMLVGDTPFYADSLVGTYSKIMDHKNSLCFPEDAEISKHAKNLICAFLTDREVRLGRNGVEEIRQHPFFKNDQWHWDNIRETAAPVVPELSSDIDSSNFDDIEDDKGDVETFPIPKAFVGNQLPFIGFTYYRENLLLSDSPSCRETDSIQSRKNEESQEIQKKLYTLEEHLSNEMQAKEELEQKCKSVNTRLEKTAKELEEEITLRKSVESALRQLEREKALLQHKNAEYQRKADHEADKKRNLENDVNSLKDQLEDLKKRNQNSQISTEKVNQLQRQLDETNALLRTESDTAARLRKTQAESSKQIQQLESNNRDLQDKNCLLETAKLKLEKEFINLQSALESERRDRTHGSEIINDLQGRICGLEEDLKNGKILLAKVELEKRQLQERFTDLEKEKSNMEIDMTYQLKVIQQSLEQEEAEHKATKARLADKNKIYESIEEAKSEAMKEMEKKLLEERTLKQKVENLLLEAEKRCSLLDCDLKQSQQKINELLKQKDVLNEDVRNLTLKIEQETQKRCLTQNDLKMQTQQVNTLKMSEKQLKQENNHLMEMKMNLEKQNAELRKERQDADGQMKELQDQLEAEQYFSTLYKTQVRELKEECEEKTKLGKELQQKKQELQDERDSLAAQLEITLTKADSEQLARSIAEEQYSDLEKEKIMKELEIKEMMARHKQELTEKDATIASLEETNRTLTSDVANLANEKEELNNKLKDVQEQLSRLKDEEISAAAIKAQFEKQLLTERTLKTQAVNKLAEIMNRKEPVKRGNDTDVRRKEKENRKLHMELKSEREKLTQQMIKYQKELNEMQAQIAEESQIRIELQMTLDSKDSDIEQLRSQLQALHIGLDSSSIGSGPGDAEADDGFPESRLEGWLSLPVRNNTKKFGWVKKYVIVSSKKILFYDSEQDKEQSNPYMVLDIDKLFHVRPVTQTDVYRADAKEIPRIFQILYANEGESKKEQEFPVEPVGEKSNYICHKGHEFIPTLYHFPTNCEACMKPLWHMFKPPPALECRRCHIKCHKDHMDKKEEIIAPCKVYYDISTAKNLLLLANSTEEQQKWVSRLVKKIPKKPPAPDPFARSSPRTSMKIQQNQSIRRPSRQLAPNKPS
Aurora kinase A (Homo sapiens), sequence (O14965 whole entry): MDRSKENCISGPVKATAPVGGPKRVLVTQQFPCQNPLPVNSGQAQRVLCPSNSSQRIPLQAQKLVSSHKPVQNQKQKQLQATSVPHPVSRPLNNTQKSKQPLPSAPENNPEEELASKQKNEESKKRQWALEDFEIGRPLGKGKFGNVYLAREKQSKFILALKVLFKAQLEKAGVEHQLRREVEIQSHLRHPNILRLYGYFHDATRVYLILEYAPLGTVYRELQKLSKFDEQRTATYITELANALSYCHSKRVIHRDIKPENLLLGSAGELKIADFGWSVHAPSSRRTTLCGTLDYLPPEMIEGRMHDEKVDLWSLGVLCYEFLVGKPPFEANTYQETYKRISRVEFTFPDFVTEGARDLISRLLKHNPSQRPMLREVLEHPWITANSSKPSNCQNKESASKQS
Tyrosine-protein kinase Fyn (Homo sapiens), sequence (P06241 2-537 limits assumed): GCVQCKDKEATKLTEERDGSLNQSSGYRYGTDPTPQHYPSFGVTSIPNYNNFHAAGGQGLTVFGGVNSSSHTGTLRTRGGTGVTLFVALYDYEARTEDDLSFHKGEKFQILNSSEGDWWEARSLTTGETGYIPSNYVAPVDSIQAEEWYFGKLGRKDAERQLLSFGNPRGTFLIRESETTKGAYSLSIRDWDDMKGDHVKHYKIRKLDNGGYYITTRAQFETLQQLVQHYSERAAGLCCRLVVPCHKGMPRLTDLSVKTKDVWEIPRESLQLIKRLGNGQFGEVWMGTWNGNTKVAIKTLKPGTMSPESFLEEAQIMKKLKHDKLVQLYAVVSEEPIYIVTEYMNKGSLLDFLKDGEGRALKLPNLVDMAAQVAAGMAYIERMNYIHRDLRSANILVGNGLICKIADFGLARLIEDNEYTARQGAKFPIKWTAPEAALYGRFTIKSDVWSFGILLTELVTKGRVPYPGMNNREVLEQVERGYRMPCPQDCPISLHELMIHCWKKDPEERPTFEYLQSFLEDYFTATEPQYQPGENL

NCCN1C(=O)S/C(=C\CCC2CCCCC2)C1=O
viability at 20 µM [1]: 5.1%
Activity (U-937 [2]): 40.2%
Activity (U-937 [3]): 5.7%
viability at 3 µM (U-937 [4]): 90.1%
Activity (U-937 [5]): 3.8%
viability at 3 µM (U-937 [6]): 75.7%
Activity (U-937 [7]): 1.9%
Activity (U-937 [8]): 7.7%
GI50 [9]: 1400 nM
growth inhibition (GI) (U-937 [10]): Active
inhibition [11]: 2%
inhibition [12]: -1%
inhibition [13]: 0%
inhibition [14]: -8%
inhibition [15]: -3%
inhibition [16]: 16%
inhibition [17]: 5%
inhibition [18]: -1%
inhibition [19]: 69%
inhibition [20]: -1%
inhibition [21]: -5%
inhibition [22]: 0%
inhibition [23]: 0%
inhibition [24]: 38%
inhibition [25]: 6%
inhibition [26]: 11%
inhibition [27]: 71%
inhibition [28]: -4%
inhibition [29]: 3%
inhibition [30]: 6%
inhibition [31]: inactive
growth inhibition (GI) (M12): Active
Activity (U-937 [32]): Active
Activity (U-937 [33]): 23.6%
Activity (DU-145): 3.2%
inhibition [34]: -2%
inhibition [35]: 3%
